High-throughput results as filed in PubChem BioAssay.
A selection: hits, their analogues and other compounds. The true share with any hit is near 0.49%.
ABCB1 inh: human ABCB1 inhibition, ABCG2 as counter-screen; hit rate 0.067% among 190,000; inhibition, % at 6.6 µM; CCRF-Adr cells, JC-1 efflux, flow cytometry; in the data active = inhibition above about 40%;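 note: 0% = vehicle and 100% = reference inhibitor; higher value means more JC-1 retained so stronger ABCB1 efflux block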
Efa HMGR inh: E. faecalis class II HMG-CoA reductase inhibition; purified E. faecalis HMGR, NADPH absorbance 340 nm kinetic; inhibition, % at 10 µM; hit rate 0.41% among 190,000;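 active = inhibition above a set limit, the median over all tested compounds plus 3 SD, cut at about 9.5% in these data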;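 note: enzyme runs in reverse so mevalonate oxidation gives rising NADPH absorbance; 0% = complete reaction with DMSO and 100% = background rate lacking mevalonate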
ABCG2 block: blocks JC-1 efflux by human ABCG2 transporter. IgMXP3 cells, flow cytometry. inhibition, % at 6.6 µM. hit rate 0.1% among 190,000;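 active = inhibition above 80%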;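 note: 0% = DMSO and 100% = nicardipine control wells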
Target sequence (Q9UNQ0 whole entry, looked up): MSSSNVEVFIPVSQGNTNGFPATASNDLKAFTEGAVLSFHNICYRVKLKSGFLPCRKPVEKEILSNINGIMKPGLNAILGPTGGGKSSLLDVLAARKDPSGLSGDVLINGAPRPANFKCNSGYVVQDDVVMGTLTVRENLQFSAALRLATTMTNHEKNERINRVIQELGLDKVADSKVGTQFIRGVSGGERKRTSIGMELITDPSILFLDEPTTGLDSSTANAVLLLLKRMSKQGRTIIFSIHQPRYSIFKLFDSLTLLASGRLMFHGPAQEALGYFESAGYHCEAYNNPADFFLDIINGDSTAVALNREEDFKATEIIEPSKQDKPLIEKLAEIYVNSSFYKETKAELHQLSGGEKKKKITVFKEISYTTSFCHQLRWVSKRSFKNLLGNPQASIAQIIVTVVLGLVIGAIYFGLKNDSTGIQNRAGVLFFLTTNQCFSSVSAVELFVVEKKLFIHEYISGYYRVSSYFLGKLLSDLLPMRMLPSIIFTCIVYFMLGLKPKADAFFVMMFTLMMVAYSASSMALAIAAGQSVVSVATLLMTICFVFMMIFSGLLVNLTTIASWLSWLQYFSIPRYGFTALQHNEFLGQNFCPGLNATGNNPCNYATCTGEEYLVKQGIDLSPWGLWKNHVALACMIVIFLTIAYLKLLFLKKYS
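Read-out basis: Efflux inhibition in percent versus controls | Test system: ABCG2 IgMXP3 and barcoded ABCB1 CCRF-Adr cell mix | Quantity: 3 million cells/mL in well | Schedule: 10 min at 25 °C | Control set: Nicardipine as high control, DMSO as low control | Reagent: JC-1 as fluorescent efflux pump substrate | Signal: Flow cytometry of retained JC-1 fluorescence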
HSV augment: increases HSV replication in cells; hit rate 0.005% among 220,000; AID 1956; maximum fold increase; HSV replication augmentation in cells, fold increase; in the data active = maximum fold increase above about 1.5; tested in PC3 cells
Active calls of the source: *; i = inactive; u = inconclusive; x = not tested or not shown; + = active, no number.

SMILES | ABCB1 inh | Efa HMGR inh | ABCG2 block | HSV augment
O=C(NCc1ccc2c(c1)OCO2)C1CCCN1S(=O)(=O)c1ccc(F)cc1 (centres undefined) | x | x | x | i
Cc1ccc(NC(=O)COC(=O)Cn2cnc3c2c(=O)n(C)c(=O)n3C)c(Cl)c1 | 0.6 | -5.6 | 4.1 | i
O=C(OC1C[C@@H]2CC3C[C@H](C1)N2CC3=O)c1c[nH]c2ccccc12 (some centres undefined) | x | x | x | i
Nc1nc(SCC(=O)NC2CCCc3ccccc32)n[nH]1 (centres undefined) | 0.5 | -2.0 | 4.0 | i
Cc1ccc(NC(=O)C2=CCN(S(=O)(=O)c3ccc(F)cc3)CC2)cc1 | -0.2 | -4.6 | 7.5 | x
CCOc1ccc(-c2nc3ccccc3c(=O)o2)cc1 | 0.1 | 12.5* | 0.4 | i
O=c1[nH]c2ccc([N+](=O)[O-])cc2nc1/C=C(\O)c1ccccc1 | x | x | x | 1.65*
Cc1cccc(OCCn2c(=S)[nH]c3ccccc32)c1 | -1.1 | 11.3* | 1.5 | i
O=C1c2cccnc2C(=O)N1CNc1ccc(Cl)cc1 | 0.5 | 3.4 | 2.4 | i
CCC(C(=O)OC)n1c(-c2ccccc2)nc2ccccc2c1=O (centres undefined) | 0.5 | 12.0* | 7.1 | i
Cc1sc(-n2c(C)cc(/C=C3\SC(=S)NC3=O)c2C)c(C#N)c1C | -0.5 | 11.5* | -0.7 | i
O=C(Nc1ccccc1)Nc1ccc(C(=O)N2CCCC2)cc1 | 0.3 | 9.6* | 4.8 | i
Cc1cc(C)cc(NC(=S)NCc2ccc3[nH]c4c(c3c2)CCCC4)c1 | -0.5 | -3.8 | -0.2 | x
CCCCN(CC(=O)NCc1ccc(F)cc1)C(=O)c1ccco1 | 0.3 | -2.7 | 1.0 | i
Cc1ccc(-c2cc(C(F)F)n3ncc(C(=O)Nc4ccc(S(=O)(=O)Nc5ccccc5C)cc4)c3n2)cc1 | -0.1 | 10.4* | 0.2 | i
Cc1ccc(C(=O)NC(C)c2ccc3c(c2)OCO3)s1 (centres undefined) | 0.7 | 13.3* | 1.7 | i
Cc1c(Cl)c(-c2n[nH]c(=S)n2-c2ccc(F)cc2)nn1C | 0.6 | 11.0* | 3.2 | i
CC(C)CSC1=NSC2=NC(=O)/C(=C\c3coc4ccccc4c3=O)C(=N)N12 | 133.6* | -7.7 | + | i
Cc1cccc(-c2ncc(CN3CCN(CC(C)C)C(CCO)C3)cn2)c1 (centres undefined) | -1.3 | 9.6* | 6.3 | i
O=C(N/N=C/c1ccc(O)cc1)c1ccc(COc2cc(Cl)ccc2Cl)o1 | -0.2 | 11.7* | -0.1 | i
CN(C(=O)CSc1cc(C(=O)c2nccn2C)c2ccccc2n1)c1ccccc1 | x | x | x | i
O=Cc1cccn1-c1nccc(-c2ccco2)n1 | 0.2 | -4.3 | 8.2 | i
CNS(=O)(=O)c1ccc2nc(NC(=O)c3ccc(N4C(=O)CCC4=O)cc3)sc2c1 | -0.7 | 10.4* | -1.4 | i
O=C(c1cnn2c(C(F)(F)F)cc(-c3ccc(Br)cc3)nc12)N1CCOCC1 | 1.7 | 0.8 | 9.3 | i
CCN(CC)C(=O)/C(=C\c1cccc([N+](=O)[O-])c1)NC(=O)c1ccco1 | 0.3 | 1.7 | 1.8 | i
SMILES | ABCB1 inh | Efa HMGR inh | ABCG2 block | HSV augment
COc1ccc(Cc2noc(-c3ccccc3)n2)cc1OC | 0.0 | 15.2* | 0.7 | i
CSC1=NSC2=NC(=O)/C(=C\c3coc4ccccc4c3=O)C(=N)N12 | 10.8 | 1.2 | 62.8 | u
Cc1ccc(S(=O)(=O)N2CCC(=O)N(CCO)CC2)cc1 | 0.0 | -9.1 | -1.2 | i
COc1cc(/C=c2\sc3nc(-c4ccncc4)nn3c2=O)ccc1OC(C)=O | -0.6 | -1.0 | 36.2 | x
O=C(CSc1cccc(C(F)(F)F)c1)Nc1cc(S(=O)(=O)N2CCCC2)ccc1Cl | 0.9 | -4.4 | 7.8 | i
COc1cc(NC(=O)COc2ccc(Br)cc2)ccc1NC(=O)C(C)C | 0.3 | -7.6 | 4.6 | i
CC1(C)CC(NCCN2CCN(C3=CC(=C(C#N)C#N)CC(C)(C)C3)CC2)=CC(=C(C#N)C#N)C1 | -0.1 | 0.0 | 5.0 | i
COCCCC1CCN(Cc2cn[nH]c2-c2cc(OC)c(OC)c(OC)c2)CC1 | 0.4 | -0.1 | 0.8 | i
CN(C)S(=O)(=O)c1cccc(NC(=O)Cn2cc(C(F)(F)F)cc(Cl)c2=O)c1 | 0.9 | 16.4* | 1.4 | i
COc1cc(/C=N/NC(=O)C(=O)/C=C2\NC(C)(C)Cc3ccccc32)ccc1O | x | x | x | i
Cc1cc(NC(=O)C2CCCN2C(=O)Nc2cccc(Cl)c2)ccc1-n1cnnn1 (centres undefined) | -0.3 | -3.2 | -0.2 | i
COc1ccc(N(CC(=O)Nc2ccccc2C(=O)NCCc2ccccc2)S(C)(=O)=O)cc1OC | 0.9 | -2.6 | 2.1 | i
Cc1cc(NC(=O)CN2C(=O)c3ccccc3C2=O)no1 | x | x | x | i
CCOC(=O)C(NC(=O)CC)(Nc1cc(C)on1)C(F)(F)F (centres undefined) | 0.2 | -0.3 | -3.1 | i
Cc1cnc(NC(=O)c2cc3ccccc3o2)s1 | -0.1 | 29.7* | 0.4 | i
CC(C)=CCN1CCN(Cc2nc(C(C)C)cs2)CC1CCO (centres undefined) | 1.2 | -0.9 | 1.9 | i
O=C(O)CCC(=O)/C=C/c1ccccc1 | 9.3 | 11.9* | 9.2 | i
CCN1CCN(CCC(=O)Nc2ccc3c(c2)OCO3)CC1 | 0.0 | 16.5* | 1.3 | i
CC(C)CN1CCN(Cc2nc(C(C)C)cs2)CC1CCO (centres undefined) | 0.3 | 10.6* | 0.3 | i
CC(=O)N1N=C(N)SC12CCCC2 | -0.1 | 10.6* | -0.3 | i
CCCCCCNC(=O)C(=O)NCCc1ccc(Cl)cc1 | 0.4 | 46.9* | 3.5 | i
O=C(Cn1cnc2ccccc2c1=O)c1ccccc1 | 0.1 | -6.6 | -0.3 | i
Cc1ccc(C(=O)Cn2cnc3ccccc3c2=O)cc1 | -0.3 | 10.1* | -1.9 | i
CC(CCCC(C)(C)O)NC(=O)c1ccc(OC2CCN(C(=O)C3CC3)CC2)cc1 (centres undefined) | -0.7 | 10.0* | 0.8 | i
CCOC(=O)C(NC(=O)Cc1ccccc1)(Nc1cc(C)on1)C(F)(F)F (centres undefined) | -0.5 | 11.6* | 0.0 | i
SMILES | ABCB1 inh | Efa HMGR inh | ABCG2 block | HSV augment
Cc1ccc(CNc2ncc(-c3ccccc3)n2C)o1 | 0.0 | 1.0 | 0.8 | i
Cn1c(N)c(C(=O)Nc2c(Cl)cccc2Cl)sc1=S | x | x | x | i
Cc1ccc(-c2ccc(/C=C3\SC(N4CCOCC4)=NC3=O)o2)cc1 | 0.7 | 11.6* | 1.0 | i
COc1ccccc1C1CCCN1Cc1nc(-c2ccc(C)s2)oc1C (centres undefined) | -0.2 | 12.2* | -0.1 | i
Cc1sc2ncn(CC(=O)NCCCOC(C)C)c(=O)c2c1S(=O)(=O)N1CCN(c2ncccn2)CC1 | -0.2 | -9.7 | -0.5 | i
CCN(CC)S(=O)(=O)c1cc(C(=O)O)ccc1OC | x | x | x | i
COc1ccc(/C=N/n2cnnc2)cc1Cn1nc(C)c([N+](=O)[O-])c1C | -0.3 | 10.7* | -2.9 | i
CCOc1ncccc1C(=O)OCC(=O)c1ccc(F)cc1 | -0.4 | -1.6 | 1.7 | i
COc1ccc(NC(=O)CC2C(=O)N(Cc3ccccc3)C(=S)N2CCN2CCOCC2)cc1 (centres undefined) | 0.7 | 11.0* | 1.6 | i
